Test results taken from ChEMBL document CHEMBL4376814, “Novel cyclin-dependent kinase 9 (CDK9) inhibitor with suppression of cancer stemness activity against non-small-cell lung cancer” (Eur J Med Chem, 2019).
Active and inactive are the calls of the source. The calls are words filed in the database; no cut-off is given here.

Experiments:
NCI-H1299 [1] = assay: Induction of apoptosis in human H1299 cells assessed as reduction in Bcl-2 level at 0.25 to 1 uM after 24 hrs by Western blot analysis; format: functional, cell-based
How it was run: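 A549 or H1299 cells exposed to the indicated concentrations for 24 h. Protein extracts then immunoblotted for apoptosis-pathway proteins (Bcl2, Bim, cleaved caspase 3).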

[2] = molecular target: Ephrin type-B receptor 4 (Homo sapiens) (UniProt P54760); assay: Inhibition of recombinant human EphB4 (561 to end residues) at 1 uM using poly(Glu, Tyr) 4:1 as substrate measured after 40 mins in presence of [gamma33P]ATP by scintillation counting method relative to control
Ephrin type-B receptor 4 (Homo sapiens), sequence (P54760 whole entry): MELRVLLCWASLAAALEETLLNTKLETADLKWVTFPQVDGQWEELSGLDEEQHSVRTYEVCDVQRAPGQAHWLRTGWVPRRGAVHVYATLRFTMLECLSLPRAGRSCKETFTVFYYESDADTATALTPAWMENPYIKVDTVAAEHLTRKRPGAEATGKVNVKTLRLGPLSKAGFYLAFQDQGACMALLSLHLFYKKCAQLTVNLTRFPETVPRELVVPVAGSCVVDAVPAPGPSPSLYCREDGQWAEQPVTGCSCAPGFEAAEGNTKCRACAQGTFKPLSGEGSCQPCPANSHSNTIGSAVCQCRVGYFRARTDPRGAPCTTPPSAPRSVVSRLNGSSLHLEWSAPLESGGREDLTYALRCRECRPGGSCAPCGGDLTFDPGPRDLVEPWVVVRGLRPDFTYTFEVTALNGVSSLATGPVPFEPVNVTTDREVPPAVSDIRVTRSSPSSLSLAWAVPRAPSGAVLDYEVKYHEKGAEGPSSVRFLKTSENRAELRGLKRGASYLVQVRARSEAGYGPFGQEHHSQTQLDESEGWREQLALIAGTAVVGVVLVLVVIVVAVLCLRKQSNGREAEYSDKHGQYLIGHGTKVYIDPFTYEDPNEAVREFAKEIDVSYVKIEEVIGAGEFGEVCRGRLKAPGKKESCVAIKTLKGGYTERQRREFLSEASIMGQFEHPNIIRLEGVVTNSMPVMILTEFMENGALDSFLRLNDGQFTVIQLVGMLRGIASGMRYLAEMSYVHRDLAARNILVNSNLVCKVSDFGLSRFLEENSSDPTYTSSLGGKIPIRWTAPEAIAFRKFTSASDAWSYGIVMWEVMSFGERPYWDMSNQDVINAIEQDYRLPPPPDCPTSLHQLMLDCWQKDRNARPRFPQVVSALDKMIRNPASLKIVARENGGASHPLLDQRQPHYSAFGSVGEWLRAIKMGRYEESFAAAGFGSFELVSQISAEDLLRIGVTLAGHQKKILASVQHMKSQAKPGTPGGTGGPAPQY

[3] = molecular target: Tyrosine-protein kinase Lyn (Homo sapiens) (UniProt P07948); assay: Inhibition of recombinant full-length human LYN at 1 uM using poly(Glu, Tyr) 4:1 as substrate measured after 40 mins in presence of [gamma33P]ATP by scintillation counting method relative to control
[4] = molecular target: Protein kinase C beta type (Homo sapiens) (UniProt P05771); assay: Inhibition of recombinant human PKCbeta2 (2 to end residues) at 1 uM using histone H1 as substrate measured after 40 mins in presence of [gamma33P]ATP by scintillation counting method relative to control
NCI-H1299 [5] = assay: Induction of cell cycle arrest in human H1299 cells assessed as accumulation at G2/M phase after 24 hrs by propidium iodide/RNase staining based flow cytometric analysis; format: functional
How it was run: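 A549 and H1299 plated at 5×10^5 cells/mL in 6-well plates, treated after adherence for 24 h. Washed with PBS, fixed overnight in ice-cold 75% ethanol, stained with propidium iodide plus RNase A for 30 min at 37 °C, analysed by flow cytometry for phase distribution. Means ± SD, three independent experiments.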

[6] = system: Tyrosine-protein kinase ABL1 (Homo sapiens), P00519 [H396P]; assay: Inhibition of recombinant human ABL H396P mutant (27 to end residues) at 1 uM using EAIYAAPFAKKK as substrate measured after 40 mins in presence of [gamma33P]ATP by scintillation counting method relative to control
[7] = molecular target: Tyrosine-protein kinase ZAP-70 (Homo sapiens) (UniProt P43403); assay: Inhibition of recombinant full-length human ZAP-70 at 1 uM using poly(Glu, Tyr) 4:1 as substrate measured after 40 mins in presence of [gamma33P]ATP by scintillation counting method relative to control
Tyrosine-protein kinase ZAP-70 (Homo sapiens), sequence (P43403 whole entry, the tested form may be a part): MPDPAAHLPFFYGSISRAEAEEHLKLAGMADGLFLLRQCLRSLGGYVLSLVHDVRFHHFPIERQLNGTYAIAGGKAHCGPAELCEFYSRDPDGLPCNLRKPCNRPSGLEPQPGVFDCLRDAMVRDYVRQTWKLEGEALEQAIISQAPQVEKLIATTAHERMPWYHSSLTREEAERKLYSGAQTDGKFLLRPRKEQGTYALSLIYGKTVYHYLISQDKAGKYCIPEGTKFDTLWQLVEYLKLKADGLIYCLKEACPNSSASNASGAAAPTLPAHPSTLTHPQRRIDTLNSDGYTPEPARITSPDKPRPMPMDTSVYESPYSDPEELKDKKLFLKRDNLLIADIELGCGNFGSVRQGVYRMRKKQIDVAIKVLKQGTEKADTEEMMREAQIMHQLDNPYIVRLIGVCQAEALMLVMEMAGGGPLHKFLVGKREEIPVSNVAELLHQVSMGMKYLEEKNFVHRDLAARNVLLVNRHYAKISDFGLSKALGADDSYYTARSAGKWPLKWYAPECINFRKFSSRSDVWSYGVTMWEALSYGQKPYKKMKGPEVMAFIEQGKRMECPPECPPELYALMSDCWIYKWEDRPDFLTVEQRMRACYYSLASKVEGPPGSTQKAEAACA

[8] = molecular target: Serine/threonine-protein kinase WNK3 (Homo sapiens) (UniProt Q9BYP7); assay: Inhibition of recombinant human WNK3 (1 to 434 residues) at 1 uM using MBP as substrate measured after 40 mins in presence of [gamma33P]ATP by scintillation counting method relative to control
How it was run: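 Single-point inhibition at 1 µM was measured in the Eurofins KinaseProfiler panel. Values are the mean of two independent experiments.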

A549 = assay: Induction of apoptosis in human A549 cells assessed as viable cells at 0.25 uM after 48 hrs by AnnexinV-FITC/PI staining-based flow cytometric analysis (reference value: 88.8%); format: functional; conditions: A549, 48 h, read-out: Activity
[9] = molecular target: Serine/threonine-protein kinase pim-2 (Homo sapiens) (UniProt Q9P1W9); assay: Inhibition of recombinant human Pim-2 (2 to end residues) at 1 uM using RSRHSSYPAGT as substrate measured after 40 mins in presence of [gamma33P]ATP by scintillation counting method relative to control
Serine/threonine-protein kinase pim-2 (Homo sapiens), sequence (Q9P1W9 whole entry, looked up, the tested form may be a part): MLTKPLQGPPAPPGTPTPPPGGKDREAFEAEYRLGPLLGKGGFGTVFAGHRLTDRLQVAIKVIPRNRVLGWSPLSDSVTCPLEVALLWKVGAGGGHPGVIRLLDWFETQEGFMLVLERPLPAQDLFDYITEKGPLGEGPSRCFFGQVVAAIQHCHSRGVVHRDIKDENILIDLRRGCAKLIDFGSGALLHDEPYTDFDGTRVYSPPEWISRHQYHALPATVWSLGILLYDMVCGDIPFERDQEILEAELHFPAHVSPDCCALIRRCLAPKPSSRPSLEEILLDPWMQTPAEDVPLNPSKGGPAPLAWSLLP

[10] = molecular target: Calcium/calmodulin-dependent protein kinase type II subunit gamma (Homo sapiens) (UniProt Q13555); assay: Inhibition of recombinant full-length human CaMK2gamma (1 to 330 residues) at 1 uM using calmodulin as substrate measured after 40 mins in presence of [gamma33P]ATP by scintillation counting method relative to control
Calcium/calmodulin-dependent protein kinase type II subunit gamma (Homo sapiens), sequence (Q13555 whole entry, the tested form may be a part): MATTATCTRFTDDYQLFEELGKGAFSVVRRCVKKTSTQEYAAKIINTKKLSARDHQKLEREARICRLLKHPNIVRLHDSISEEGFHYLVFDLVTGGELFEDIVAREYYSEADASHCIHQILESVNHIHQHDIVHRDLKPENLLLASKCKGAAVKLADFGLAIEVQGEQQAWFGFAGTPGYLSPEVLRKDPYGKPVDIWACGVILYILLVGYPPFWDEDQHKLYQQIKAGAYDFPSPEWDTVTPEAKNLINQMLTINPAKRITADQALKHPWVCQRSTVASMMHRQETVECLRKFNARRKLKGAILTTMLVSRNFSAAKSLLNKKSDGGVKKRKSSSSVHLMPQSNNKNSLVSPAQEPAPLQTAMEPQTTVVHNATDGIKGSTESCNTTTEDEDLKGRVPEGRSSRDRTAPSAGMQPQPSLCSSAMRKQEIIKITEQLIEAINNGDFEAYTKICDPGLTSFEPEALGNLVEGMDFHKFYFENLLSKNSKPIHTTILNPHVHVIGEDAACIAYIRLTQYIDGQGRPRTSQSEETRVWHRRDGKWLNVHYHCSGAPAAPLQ

[11] = molecular target: Protein kinase C delta type (Homo sapiens) (UniProt Q05655); assay: Inhibition of recombinant human PKCdelta (2 to end residues) at 1 uM using ERMRPRKRQGSVRRR as substrate measured after 40 mins in presence of [gamma33P]ATP by scintillation counting method relative to control
Protein kinase C delta type (Homo sapiens), sequence (Q05655 whole entry, looked up): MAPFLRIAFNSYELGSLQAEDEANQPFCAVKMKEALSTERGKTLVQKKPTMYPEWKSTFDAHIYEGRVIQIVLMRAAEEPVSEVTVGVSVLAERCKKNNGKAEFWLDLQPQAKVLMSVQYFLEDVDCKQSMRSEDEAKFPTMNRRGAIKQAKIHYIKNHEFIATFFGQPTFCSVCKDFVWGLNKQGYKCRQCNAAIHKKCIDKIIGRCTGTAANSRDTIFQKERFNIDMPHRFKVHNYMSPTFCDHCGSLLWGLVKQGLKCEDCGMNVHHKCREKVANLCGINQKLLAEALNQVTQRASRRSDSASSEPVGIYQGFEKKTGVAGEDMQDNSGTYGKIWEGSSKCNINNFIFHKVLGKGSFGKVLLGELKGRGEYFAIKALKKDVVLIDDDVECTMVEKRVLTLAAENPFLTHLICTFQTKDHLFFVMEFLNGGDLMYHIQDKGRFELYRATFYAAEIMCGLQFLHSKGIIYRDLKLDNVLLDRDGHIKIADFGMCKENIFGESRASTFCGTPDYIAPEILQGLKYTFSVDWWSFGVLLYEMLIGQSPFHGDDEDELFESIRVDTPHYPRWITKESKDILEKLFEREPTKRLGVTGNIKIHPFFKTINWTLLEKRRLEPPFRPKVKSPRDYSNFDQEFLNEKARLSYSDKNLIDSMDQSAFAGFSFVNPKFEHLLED

[12] = molecular target: Platelet-derived growth factor receptor alpha (Homo sapiens) (UniProt P16234); assay: Inhibition of recombinant human PDGFRalpha (550 to end residues) at 1 uM using poly[Glu:Tyr] (4:1) as substrate measured after 40 mins in presence of [gamma33P]ATP by scintillation counting method relative to control
[13] = molecular target: Tyrosine-protein kinase Fer (Homo sapiens) (UniProt P16591); assay: Inhibition of recombinant human FER (541 to end residues) at 1 uM using KKKSPGEYVNIEFG as substrate measured after 40 mins in presence of [gamma33P]ATP by scintillation counting method relative to control
Tyrosine-protein kinase Fer (Homo sapiens), sequence (P16591 whole entry, looked up): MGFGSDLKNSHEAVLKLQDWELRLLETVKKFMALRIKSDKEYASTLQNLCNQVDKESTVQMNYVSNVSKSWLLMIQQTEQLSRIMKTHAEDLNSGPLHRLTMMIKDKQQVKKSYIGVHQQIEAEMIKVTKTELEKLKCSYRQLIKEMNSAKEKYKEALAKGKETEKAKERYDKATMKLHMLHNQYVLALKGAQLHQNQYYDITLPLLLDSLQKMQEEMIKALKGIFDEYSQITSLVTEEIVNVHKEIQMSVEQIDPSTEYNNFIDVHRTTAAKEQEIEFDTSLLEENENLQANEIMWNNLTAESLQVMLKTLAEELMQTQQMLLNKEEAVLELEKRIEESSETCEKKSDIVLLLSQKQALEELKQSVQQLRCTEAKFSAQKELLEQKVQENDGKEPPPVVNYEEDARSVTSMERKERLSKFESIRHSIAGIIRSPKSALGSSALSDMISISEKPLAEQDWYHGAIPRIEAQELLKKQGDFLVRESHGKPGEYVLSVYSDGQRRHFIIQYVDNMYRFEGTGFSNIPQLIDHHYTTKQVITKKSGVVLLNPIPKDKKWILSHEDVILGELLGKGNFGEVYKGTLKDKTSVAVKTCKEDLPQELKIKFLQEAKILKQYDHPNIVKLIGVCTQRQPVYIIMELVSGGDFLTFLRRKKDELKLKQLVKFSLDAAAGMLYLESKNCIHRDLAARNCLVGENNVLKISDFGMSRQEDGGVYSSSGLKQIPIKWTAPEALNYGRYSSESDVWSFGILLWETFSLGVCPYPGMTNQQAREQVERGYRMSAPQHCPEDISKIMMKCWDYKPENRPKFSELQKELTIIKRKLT

[14] = molecular target: Cyclin-dependent kinase 5/CDK5 activator 1 (Homo sapiens) (UniProt Q00535+Q15078); assay: Inhibition of recombinant full-length human CDK5/p25 at 1 uM using Histone H1 as substrate measured after 40 mins in presence of [gamma33P]ATP by scintillation counting method relative to control; format: protein-complex assay
Cyclin-dependent kinase 5/CDK5 activator 1 (Homo sapiens), sequence (Q00535 whole entry): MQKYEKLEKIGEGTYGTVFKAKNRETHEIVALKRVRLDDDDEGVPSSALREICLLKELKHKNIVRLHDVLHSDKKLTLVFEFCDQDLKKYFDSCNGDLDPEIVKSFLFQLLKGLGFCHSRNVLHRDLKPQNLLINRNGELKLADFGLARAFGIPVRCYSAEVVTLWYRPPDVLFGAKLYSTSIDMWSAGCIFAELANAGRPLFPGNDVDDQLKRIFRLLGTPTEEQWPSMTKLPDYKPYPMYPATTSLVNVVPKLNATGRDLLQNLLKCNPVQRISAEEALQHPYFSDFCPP
Cyclin-dependent kinase 5/CDK5 activator 1 (Homo sapiens), sequence (Q15078 99-307 partner limits assumed): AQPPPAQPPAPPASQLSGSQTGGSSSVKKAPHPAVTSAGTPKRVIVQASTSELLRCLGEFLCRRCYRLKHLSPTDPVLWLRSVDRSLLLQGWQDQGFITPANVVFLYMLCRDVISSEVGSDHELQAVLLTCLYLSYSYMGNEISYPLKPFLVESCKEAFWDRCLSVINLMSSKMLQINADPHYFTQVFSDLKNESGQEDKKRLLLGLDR

[15] = Intrinsic clearance in human liver microsomes at 2 uM in presence of NADPH measured up to 1 hr by HPLC analysis; format: ADME, Microsome
[16] = molecular target: Misshapen-like kinase 1 (Homo sapiens) (UniProt Q8N4C8); assay: Inhibition of recombinant human MINK (1 to 310 recombinant) at 1 uM using myelin basic protein as substrate measured after 40 mins in presence of [gamma33P]ATP by scintillation counting method relative to control
[17] = molecular target: Myosin-IIIb (Homo sapiens) (UniProt Q8WXR4); assay: Inhibition of recombinant human MYO3B (1 to 326 residues) at 1 uM using RLGRDKYKTLRQIRQ as substrate measured after 40 mins in presence of [gamma33P]ATP by scintillation counting method relative to control
NCI-H1299 [18] = assay: Downregulation of KLF4 in human H1299 cells at 0.25 to 1 uM by Western blot analysis; format: functional, cell-based
[19] = molecular target: Cyclin-dependent kinase-like 1 (Homo sapiens) (UniProt Q00532); assay: Inhibition of recombinant human CDKL1 (1 to 303 residues) at 1 uM using RRRFRPASPLRGP as substrate measured after 120 mins in presence of [gamma33P]ATP by scintillation counting method relative to control
Cyclin-dependent kinase-like 1 (Homo sapiens), sequence (Q00532 whole entry, the tested form may be a part): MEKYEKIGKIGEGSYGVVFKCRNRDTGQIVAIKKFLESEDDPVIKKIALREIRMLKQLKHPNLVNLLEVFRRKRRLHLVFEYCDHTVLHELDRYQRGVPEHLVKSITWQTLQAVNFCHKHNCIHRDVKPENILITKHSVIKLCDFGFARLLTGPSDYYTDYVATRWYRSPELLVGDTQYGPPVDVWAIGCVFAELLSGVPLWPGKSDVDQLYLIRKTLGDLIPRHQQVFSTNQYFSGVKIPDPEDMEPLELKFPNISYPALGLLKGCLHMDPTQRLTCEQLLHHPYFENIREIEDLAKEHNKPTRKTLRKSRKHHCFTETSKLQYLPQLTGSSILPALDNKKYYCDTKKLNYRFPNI

[20] = system: PI3-kinase p110-alpha/p85-alpha (Homo sapiens), P27986+P42336 [H1047R]; assay: Inhibition of recombinant full-length human PI3K p110alpha/p85alpha H1047R mutant at 1 uM using phosphatidylinositol-4, 5-bisphosphate as substrate measured after 40 mins by fluorescence assay relative to control
[21] = molecular target: NT-3 growth factor receptor (Homo sapiens) (UniProt Q16288); assay: Inhibition of recombinant human TrkC (510 to end residues) at 1 uM using GEEPLYWSFPAKKK as substrate measured after 40 mins in presence of [gamma33P]ATP by scintillation counting method relative to control
[22] = molecular target: Muscle, skeletal receptor tyrosine-protein kinase (Homo sapiens) (UniProt O15146); assay: Inhibition of recombinant human MUSK (530 to end residues) at 1 uM using myelin basic protein as substrate measured after 40 mins in presence of [gamma33P]ATP by scintillation counting method relative to control

CN(C)C(=O)c1cc2cnc(Nc3ccc(NC(=O)CCCCCCCN=C=S)cc3)nc2n1C1CCCC1
Activity (NCI-H1299 [1]): Active | inhibition [2]: -4% | inhibition [3]: 25% | inhibition [4]: 72% | Activity (NCI-H1299 [5]): Dose-dependent effect | inhibition [6]: 35% | inhibition [7]: 13% | inhibition [8]: 12% | viability at 0.25 µM (A549): 77.9% | inhibition [9]: -1% | inhibition [10]: 53% | inhibition [11]: 8% | inhibition [12]: 7% | inhibition [13]: 7% | inhibition [14]: 63% | CLH [15]: 70 µL/min/mg | inhibition [16]: 39% | inhibition [17]: -1% | Activity (NCI-H1299 [18]): Active | inhibition [19]: 17% | inhibition [20]: 2% | inhibition [21]: 80% | inhibition [22]: 66%
